Assay results: ChEMBL document CHEMBL4308856, “Novel 5-(quinuclidin-3-ylmethyl)-1,2,4-oxadiazoles to investigate the activation of the α7 nicotinic acetylcholine receptor subtype: Synthesis and electrophysiological evaluation” (Eur J Med Chem, 2018)
pEC50: −log10 of the molar value. The source made the active and inactive calls. The rule behind the calls is not given here.

Tests used:
Format in all cases: cell-based
[1] = molecular target: T1, Neuronal acetylcholine receptor subunit alpha-7 (Homo sapiens, UniProt P36544); assay: Ratio of Silent agonist activity at human alpha7 nAChR expressed in Xenopus laevis oocytes assessed as increase in net charge in presence of type 2 PAM PNU-120596 relative to ACh to partial agonist activity at human alpha7 nAChR expressed in Xenopus laevis oocytes assessed as increase in net charge relative to ACh
Outline: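 PNU effectiveness: net-charge response of human α7 nAChR (Xenopus oocytes, −60 mV clamp) to compound co-applied with 10 μM PNU-120596, divided by the response to compound alone. Both responses were normalized to 60 μM ACh controls, with 12 s applications and 181 s washout.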

[2] = molecular target: T1, Neuronal acetylcholine receptor subunit alpha-7; assay: Ratio of partial agonist activity at human alpha7 nAChR expressed in Xenopus laevis oocytes assessed as increase in peak current amplitude relative to ACh to partial agonist activity at human alpha7 nAChR expressed in Xenopus laevis oocytes assessed as increase in net charge relative to ACh
Outline: (§1)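 Human α7 nAChR expressed in Xenopus laevis oocytes, two-electrode voltage clamp at −60 mV with 3 M KCl electrodes. Ringer's with atropine, pH 7.2, perfused at 2 mL/min. Compound was applied at 30 μM for 12 s with a 181 s washout. Peak current and net charge were each normalized to the mean of two prior 60 μM ACh controls in the same oocyte; the peak/net-charge ratio was taken. Mean ± SEM, at least four oocytes.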

[3] = molecular target: T1, Neuronal acetylcholine receptor subunit alpha-7; assay: (§2) Silent agonist activity at human alpha7 nAChR expressed in Xenopus laevis oocytes assessed as increase in net charge at 30 uM at -60 mV holding potential treated for 12 secs followed by compound washout for 181 secs in presence of type 2 PAM PNU-120596 by whole cell two electrode voltage-clamp assay relative to ACh
Outline: (§3)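 α7 (human) expressed in Xenopus oocytes, voltage-clamped at −60 mV, Ringer's pH 7.2 with atropine at 2 mL/min. Compound (3, 10 or 30 μM) was co-applied with PNU-120596 for 12 s, then washed out for 181 s. Net charge was expressed relative to the mean of two preceding 60 μM ACh control responses in the same oocyte. Mean ± SEM, at least four oocytes.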

[4] = molecular target: T1, Neuronal acetylcholine receptor subunit alpha-7; assay: Partial agonist activity at human alpha7 nAChR expressed in Xenopus laevis oocytes assessed as increase in peak current amplitude at 30 uM at -60 mV holding potential treated for 12 secs followed by compound washout for 181 secs by whole cell two electrode voltage-clamp assay relative to ACh; outline: as §1
[5] = molecular target: T1, Neuronal acetylcholine receptor subunit alpha-7; assay: Partial agonist activity at human alpha7 nAChR expressed in Xenopus laevis oocytes assessed as increase in net charge at 30 uM at -60 mV holding potential treated for 12 secs followed by compound washout for 181 secs by whole cell two electrode voltage-clamp assay relative to ACh; outline: as §1
[6] = molecular target: T1, Neuronal acetylcholine receptor subunit alpha-7; assay: as §2, with “3 to 10” for “30”; outline: as §3
[7] = molecular target: T1, Neuronal acetylcholine receptor subunit alpha-7; assay: as §2, with “10” for “30”; outline: as §3
[8] = molecular target: T1, Neuronal acetylcholine receptor subunit alpha-7; assay: Partial agonist activity at human alpha7 nAChR expressed in Xenopus laevis oocytes at -60 mV holding potential treated for 12 secs followed by compound washout for 181 secs by whole cell two electrode voltage-clamp assay relative to ACh
[9] = molecular target: T1, Neuronal acetylcholine receptor subunit alpha-7; assay: as §2, with “3” for “30”; outline: as §3
[10] = molecular target: T2, Neuronal acetylcholine receptor; alpha3/beta4 (Homo sapiens) (UniProt P30926+P32297); assay: Antagonist activity at human alpha3beta4 nAChR expressed in Xenopus laevis oocytes assessed as inhibition of post-control Ach-induced channel activation at 30 uM at -60 mV holding potential treated for 6 secs followed by compound washout for 241 secs by whole cell two electrode voltage-clamp assay
[11] = molecular target: T1, Neuronal acetylcholine receptor subunit alpha-7; assay: Antagonist activity at human alpha7 nAChR expressed in Xenopus laevis oocytes assessed as inhibition of post control Ach-induced response by measuring residual activity at 30 uM at -60 mV holding potential treated for 12 secs followed by compound washout for 181 secs by whole cell two electrode voltage-clamp assay (Rvb =60%)
[12] = molecular target: T1, Neuronal acetylcholine receptor subunit alpha-7; assay: Antagonist activity at human alpha7 nAChR expressed in Xenopus laevis oocytes assessed as Ach-induced response by measuring residual activity at 30 uM at -60 mV holding potential treated for 12 secs followed by compound washout for 181 secs by whole cell two electrode voltage-clamp assay (Rvb =60%)
[13] = molecular target: T2, Neuronal acetylcholine receptor; alpha3/beta4 (Homo sapiens); assay: Antagonist activity at human alpha3beta4 nAChR expressed in Xenopus laevis oocytes assessed as inhibition of Ach-induced channel activation at 30 uM at -60 mV holding potential treated for 6 secs followed by compound washout for 241 secs by whole cell two electrode voltage-clamp assay
[14] = molecular target: T1, Neuronal acetylcholine receptor subunit alpha-7; assay: Partial agonist activity at human alpha7 nAChR expressed in Xenopus laevis oocytes assessed as increase in net charge at 3 uM at -60 mV holding potential treated for 12 secs followed by compound washout for 181 secs by whole cell two electrode voltage-clamp assay relative to ACh
Outline: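 Human α7 nAChR in Xenopus oocytes under two-electrode voltage clamp at −60 mV, perfused with Ringer's (pH 7.2, atropine) at 2 mL/min. Compound was given alone at 3 μM as a 12 s application followed by 181 s washout. Net-charge response was normalized to the average of two initial 60 μM ACh controls from the same oocyte.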

T1 sequence (P36544 whole entry): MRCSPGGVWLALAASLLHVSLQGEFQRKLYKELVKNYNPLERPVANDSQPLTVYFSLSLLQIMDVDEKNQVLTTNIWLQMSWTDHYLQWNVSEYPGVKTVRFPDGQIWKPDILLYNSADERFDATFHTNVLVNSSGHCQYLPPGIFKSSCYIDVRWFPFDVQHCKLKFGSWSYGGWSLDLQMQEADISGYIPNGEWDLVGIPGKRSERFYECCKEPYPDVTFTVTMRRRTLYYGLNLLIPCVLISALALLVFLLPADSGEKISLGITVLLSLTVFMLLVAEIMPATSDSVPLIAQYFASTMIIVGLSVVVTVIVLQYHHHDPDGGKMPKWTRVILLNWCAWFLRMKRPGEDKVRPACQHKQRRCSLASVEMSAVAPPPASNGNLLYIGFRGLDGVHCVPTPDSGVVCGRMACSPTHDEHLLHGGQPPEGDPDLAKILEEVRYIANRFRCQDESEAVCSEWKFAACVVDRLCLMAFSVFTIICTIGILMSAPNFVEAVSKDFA

| SMILES | Ratio [1] | Ratio [2] | fold change (FC) [3] | fold change (FC) [4] | fold change (FC) [5] | fold change (FC) [6] | Activity [7] | pEC50 [8] | fold change (FC) [9] | Activity [9] | inhibition [10] | Activity [11] | Activity [12] | inhibition [13] | Activity [6] | fold change (FC) [14] |
| --- | --- | --- | --- | --- | --- | --- | --- | --- | --- | --- | --- | --- | --- | --- | --- | --- |
| FC(F)(F)c1cccc(-c2noc(CC3CN4CCC3CC4)n2)c1 (configuration not stated) | 2 | 2.62 | 0.1 | 0.144 | 0.055 | – | – | – | – | – | – | – | – | – | – | – |
| C[N+]12CCC(CC1)C(Cc1nc(-c3ccncc3)no1)C2 (configuration not stated) | 55 | 0.72 | 2.6 | 0.034 | 0.047 | – | – | – | – | – | – | – | – | – | – | – |
| Cc1cccc(-c2noc(CC3C[N+]4(C)CCC3CC4)n2)c1 (configuration not stated) | 16 | 1.03 | 1.2 | 0.079 | 0.077 | 10.9 | inactive | – | – | – | – | – | – | – | – | – |
| C[N+]12CCC(CC1)C(Cc1nc(-c3ccco3)no1)C2 (configuration not stated) | 1990 | 0.71 | 27.9 | 0.01 | 0.014 | – | – | – | – | – | – | – | – | – | – | – |
| C[N+]12CCC(CC1)C(Cc1nc(-c3cccc(Cl)c3)no1)C2 (configuration not stated) | 5 | 1.94 | 0.7 | 0.293 | 0.151 | – | – | – | – | – | – | – | – | – | – | – |
| Cc1noc(CC2C[N+]3(C)CCC2CC3)n1 (configuration not stated) | 100 | 3 | 0.1 | 0.003 | 0.001 | – | – | – | – | – | – | – | – | – | – | – |
| Cc1cccc(-c2noc(CC3CN4CCC3CC4)n2)c1 (configuration not stated) | 178 | 4.85 | 77.3 | 2.11 | 0.434 | – | – | – | – | – | – | – | – | – | – | – |
| COc1cccc(-c2noc(CC3C[N+]4(C)CCC3CC4)n2)c1 (configuration not stated) | 14 | 0.92 | 1.8 | 0.119 | 0.129 | – | – | – | – | – | – | – | – | – | – | – |
| Fc1cccc(-c2noc(CC3CN4CCC3CC4)n2)c1 (configuration not stated) | 2 | 4.47 | 0.9 | 2.05 | 0.458 | – | – | – | – | – | – | – | – | – | – | – |
| COc1ccc(-c2noc(CC3CN4CCC3CC4)n2)cc1 (configuration not stated) | 4 | 4.93 | 1.6 | 1.98 | 0.401 | – | – | > 4.52 | 4.4 | – | – | – | – | – | – | – |
| Ic1cccc(-c2noc(CC3CN4CCC3CC4)n2)c1 (configuration not stated) | 2 | 4.94 | 0.5 | 1.21 | 0.245 | – | – | – | – | – | – | – | – | – | – | – |
| C[N+]12CCC(CC1)C(Cc1nc(-c3cccnc3)no1)C2 (configuration not stated) | 81 | 0.48 | 3.9 | 0.023 | 0.048 | – | – | – | – | – | – | – | – | – | – | – |
| Cc1noc(CC2CN3CCC2CC3)n1 (configuration not stated) | 121 | 0.62 | 5.1 | 0.026 | 0.042 | – | inactive | – | – | inactive | – | – | – | – | – | – |
| c1csc(-c2noc(CC3CN4CCC3CC4)n2)c1 (configuration not stated) | 10 | 4.06 | 5 | 2.06 | 0.508 | – | – | > 4.52 | 13.4 | – | – | – | – | – | – | – |
| c1cc(-c2noc(CC3CN4CCC3CC4)n2)ccn1 (configuration not stated) | 36 | 0.79 | 25.5 | 0.553 | 0.703 | – | – | – | – | – | – | – | – | – | – | – |
| C[N+]12CCC(CC1)C(Cc1nc(-c3cccc(C(F)(F)F)c3)no1)C2 (configuration not stated) | 3 | 2.2 | 0.1 | 0.077 | 0.035 | – | – | – | – | – | inactive | 60% | 10% | Active | – | – |
| COc1ccc(-c2noc(CC3C[N+]4(C)CCC3CC4)n2)cc1 (configuration not stated) | 29 | 0.68 | 2.2 | 0.051 | 0.075 | – | – | – | – | – | – | – | – | – | Active | – |
| C[N+]12CCC(CC1)C(Cc1nc(-c3cccc(Br)c3)no1)C2 (configuration not stated) | 2 | 2.49 | 0.3 | 0.44 | 0.177 | – | – | – | – | – | – | – | – | – | – | – |
| c1coc(-c2noc(CC3CN4CCC3CC4)n2)c1 (configuration not stated) | 56 | 3.73 | 32.3 | 2.14 | 0.575 | – | – | > 4.52 | – | – | – | – | – | – | – | 0.15 |
| Brc1cccc(-c2noc(CC3CN4CCC3CC4)n2)c1 (configuration not stated) | 2 | 3.36 | 0.5 | 0.92 | 0.274 | – | – | – | – | – | – | – | – | – | – | – |
| c1cncc(-c2noc(CC3CN4CCC3CC4)n2)c1 (configuration not stated) | 28 | 1.8 | 13.7 | 0.867 | 0.483 | – | – | – | – | – | – | – | – | – | – | – |
| COc1cccc(-c2noc(CC3CN4CCC3CC4)n2)c1 (configuration not stated) | 2 | 2.77 | 1 | 1.42 | 0.511 | – | – | – | – | – | – | – | – | – | – | – |
| c1ccc(-c2noc(CC3CN4CCC3CC4)n2)cc1 (configuration not stated) | 3 | 2.16 | 1.7 | 1.3 | 0.602 | – | – | > 4.52 | 17.4 | – | – | – | – | – | – | – |
| Clc1cccc(-c2noc(CC3CN4CCC3CC4)n2)c1 (configuration not stated) | 2 | 3.76 | 0.6 | 1.2 | 0.32 | – | – | – | – | – | – | – | – | – | – | – |
| C[N+]12CCC(CC1)C(Cc1nc(-c3cccc(I)c3)no1)C2 (configuration not stated) | 1 | 3.62 | 0.3 | 0.866 | 0.239 | – | – | – | – | – | – | – | – | – | – | – |
| C[N+]12CCC(CC1)C(Cc1nc(-c3cccs3)no1)C2 (configuration not stated) | 2 | 0.81 | 0.2 | 0.103 | 0.127 | – | – | – | – | – | – | – | – | – | – | – |
| C[N+]12CCC(CC1)C(Cc1nc(-c3cccc(F)c3)no1)C2 (configuration not stated) | 5 | 1.06 | 0.3 | 0.067 | 0.063 | – | – | – | – | – | – | – | – | – | – | – |
| C[N+]12CCC(CC1)C(Cc1nc(-c3ccccc3)no1)C2 (configuration not stated) | 21 | 0.62 | 2.4 | 0.069 | 0.112 | – | – | – | – | – | – | – | – | – | – | – |
